High-throughput results from PubChem.
Compounds with a hit are over-represented: about 2.2% of the library has one in this group of screens.
dFosB act-1 = mouse delta FosB homodimer activation | P13346 | purified delta FosB, TAMRA-CDK5 oligo fluorescence polarization; percent of positive-control signal above neutral wells | activation, % at 25 µM | 340,000 compounds, 0.99% hits;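 active = mean activation above about 17%, with every replicate also reaching it, limit read from the data, passing the limit was not always enough; inconclusive = only one of the two conditions met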
Target sequence (P13346 whole entry, looked up): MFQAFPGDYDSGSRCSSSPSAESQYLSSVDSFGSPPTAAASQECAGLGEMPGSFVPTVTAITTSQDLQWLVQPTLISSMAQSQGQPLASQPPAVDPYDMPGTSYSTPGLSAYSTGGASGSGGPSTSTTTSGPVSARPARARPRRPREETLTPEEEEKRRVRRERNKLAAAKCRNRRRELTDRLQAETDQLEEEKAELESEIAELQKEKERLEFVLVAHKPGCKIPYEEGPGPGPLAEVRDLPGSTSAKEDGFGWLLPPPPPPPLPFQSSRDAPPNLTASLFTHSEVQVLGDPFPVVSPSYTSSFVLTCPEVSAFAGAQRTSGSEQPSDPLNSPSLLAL
FGF22 binding = binders of recombinant human FGF22 by thermal shift; Q9HCT0; SYPRO orange fluorescence; percent of sucrose octasulfate shift, DMSO zero; activity (Tm shift, normalised), % at 9.99 µM; 340,000 compounds, 1.5% hits;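 active = mean Tm shift, scaled 0 neutral to 100 positive control, at about 1.3% or above, every replicate too, limit read from the data; inconclusive = no clear call, values can overlap the other calls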
Target sequence (Q9HCT0 whole entry, looked up): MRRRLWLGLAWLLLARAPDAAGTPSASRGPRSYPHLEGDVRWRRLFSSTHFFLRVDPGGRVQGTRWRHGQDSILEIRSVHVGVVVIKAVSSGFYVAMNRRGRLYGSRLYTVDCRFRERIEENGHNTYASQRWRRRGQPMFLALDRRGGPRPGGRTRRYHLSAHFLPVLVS
CFTR F508del cor = correctors of CFTR F508del function in bronchial epithelial cells; CFBE cells, YFP halide quenching; stimulated with forskolin plus potentiator P3; % fluorescence drop versus neutral controls; activity (quench increase), % at 7.58 µM; 350,000 compounds, 0.36% hits; AID 720511;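 active = mean added fluorescence quench of at least 8% versus neutral control, with both replicates also reaching 8%; inconclusive = only one of the mean or replicate conditions met; inactive = mean below 8% and not both replicates reaching 8%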;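 note: cells transiently co-express mutant CFTR-F508del with the halide-sensitive YFP; corrector assay measuring rescue of mutant channel to the surface after 24 h compound exposure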
S100A4 MyoIIA = inhibitors of human S100A4 binding to myosin IIA peptide. inhibition, % at 10.7 µM. 360,000 compounds, 0.14% hits. P26447. S100A4/TAMRA-MyoIIA peptide fluorescence polarization;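 active = mean inhibition of at least 70% across replicates, with every replicate also reaching that level; inconclusive = mean inhibition reaches 70% but some replicates fall short; inactive = mean inhibition below 70%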
Target sequence (P26447 whole entry, looked up): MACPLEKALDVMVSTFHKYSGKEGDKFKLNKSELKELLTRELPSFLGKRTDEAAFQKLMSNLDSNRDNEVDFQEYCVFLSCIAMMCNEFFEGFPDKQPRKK
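Material: S100A4 monomer protein | Medium: HEPES pH 7.2 with CaCl2, KCl, NaCl, DTT, Triton | Reagent: Labelled myosin peptide probe, 5 nM | Doses: One dose per compound | Times: 5 min incubation before reading | Benchmarks: Neutral control DMSO, positive control TFP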
dFosB act-2 = activators of mouse delta FosB homodimer DNA binding | activation, % at 24.9 µM | AID 588690 | purified delta FosB, TAMRA-CDK5 oligo fluorescence polarization; normalised: neutral wells 0, positive control 100 | 2,400 tested, under 10 active | shares compounds with dFosB act-1;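 active = highest replicate activation at or above 34% and every replicate reaching that threshold; inconclusive = meets only one of the two criteria; inactive = meets neither criterion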;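 note: higher polarization means more probe DNA bound by delta FosB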
Numbers stand for hits; i = inactive; ? = inconclusive; nt = no result shown; ! = not active in a repeat.

SMILES	dFosB act-1	FGF22 binding	CFTR F508del cor	S100A4 MyoIIA	dFosB act-2
CCCc1cc(=O)[nH]c(SCC(=O)Nc2ccc(OCc3ccccc3)cc2)n1	28.0	i	i	i	i
Cc1nn(Cc2ccccc2)c(C)c1NC(=O)CSc1nc(C2CC2)nc2c1cnn2-c1ccccc1	i	nt	nt	nt	nt
CN(CC(=O)Nc1ccc(F)cc1)C(=O)CCc1nc2ccccc2c(=O)[nH]1	i	i	i	i	nt
C/C=C/c1cnc2c(c1)C(=O)N([C@H](C)CO)C[C@@H](C)[C@@H](CN(C)S(=O)(=O)c1cn(C)cn1)O2	nt	i	i	i	nt
COc1ccc(CNC(=O)CSc2nnc3c(n2)[nH]c2ccc(OC)cc23)cc1	40.0	i	i	i	i
Cn1c2ccccc2c2cnn(CC(=O)Nc3ccc(Cl)cc3)c(=O)c21	26	i	i	i	i
NC(=O)C1CCN(CC(=O)NC2CCCc3ccccc32)CC1 (configuration not stated)	i	nt	i	i	nt
O=C(NC(=S)Nc1nc(-c2cccc([N+](=O)[O-])c2)cs1)c1ccccc1Cl	88	i	i	i	i
COc1ccc2cc3[n+](cc2c1OC)CCc1cc2c(cc1-3)OCO2	36!	i	i	i	i
COC(=O)c1ccc(NC(=O)c2c(C(=O)Nc3ccccc3)sc3nc(C)cc(=O)n23)cc1	92	i	i	i	i
CCOc1cc(C(=O)Nc2ccccc2N2CCOCC2)ccc1OCC(=O)N1CCCCC1	i	i	i	i	nt
C#CCn1c(=NC(=O)c2ccco2)sc2cccc(Cl)c21	26	i	i	i	i
Cc1c(C(=O)OCC(=O)N2CC(=O)Nc3ccccc32)oc2ccccc12	32.6	nt	nt	nt	i
CCC(=O)Nc1ccc2c(c1)OC[C@@H](C)N(C(=O)COC)C[C@H](C)[C@@H](OC)CN(C)C2=O	nt	nt	i	nt	nt
CCOc1cc(CNCCO)cc(Br)c1OCc1ccccc1Cl	i	nt	nt	nt	nt
Cc1cc(C)nc(NC(=O)c2ccc(Cl)cc2Cl)n1	i	i	i	i	nt
C[C@H](CO)N1C[C@H](C)[C@@H](CN(C)Cc2ccc(C(=O)O)cc2)Oc2ccc(NC(=O)Cc3ccccc3)cc2CC1=O	nt	i	i	i	nt
COc1ccc(NC(=O)C2CCCN(S(=O)(=O)c3ccc4[nH]c(=O)ccc4c3)C2)cc1 (configuration not stated)	17	i	i	i	i
Cc1ccc(S(=O)(=O)N(C)C[C@H]2OCc3cnnn3CCCC(=O)N([C@@H](C)CO)C[C@@H]2C)cc1	nt	i	i	i	nt
COc1cc(/C=C/c2cc(C(F)(F)F)[nH]c(=O)n2)cc(OC)c1OC	i	i	i	i	nt
Cc1ccc(NC(=O)Cn2nnc(-c3ccc4c(c3)OCO4)n2)cc1F	23	i	i	i	i
C/C=C/c1ccc([C@@H]2[C@H]3CN(S(=O)(=O)c4ccc(OC)cc4)CCCCN3[C@H]2CO)cc1	nt	nt	i	nt	nt
COc1ccc(N2C(=O)C(CC(=O)Nc3ccc(Cl)cc3)N(NC(=O)c3cccc(F)c3)C2=S)cc1 (configuration not stated)	25.2	i	i	i	i
Cc1ccc(S(=O)(=O)NNC(=O)c2c(O)c3ccccc3[nH]c2=O)cc1	21	i	i	i	i
C[C@H]1CN([C@@H](C)CO)C(=O)Cc2cc(NC(=O)CCC(F)(F)F)ccc2O[C@H]1CN(C)C	nt	i	i	i	nt
SMILES	dFosB act-1	FGF22 binding	CFTR F508del cor	S100A4 MyoIIA	dFosB act-2
Cc1ccc(CNC(=O)CCCn2c(=O)c3ccccc3n(CC(=O)NCc3ccco3)c2=O)cc1	i	nt	nt	nt	nt
C[C@H](CO)N1C[C@H](C)[C@H](CN(C)S(=O)(=O)c2cccc(F)c2)OCc2cn(nn2)CCCC1=O	nt	nt	i	nt	nt
COc1ccc(C(C)=O)cc1CSc1nc2ccccc2c(=O)n1-c1cccc(C)c1	24.7	nt	nt	nt	i
O=C(CCCn1c(=O)[nH]c2ccc(Br)cc2c1=O)NCc1ccc(Cl)cc1	100	i	i	i	i
COC(=O)c1cc(NC(=O)c2ccc(Cn3cc(Cl)cn3)o2)cc(C(=O)OC)c1	20.9	nt	nt	nt	i
O=C(CCCCCn1c(=S)[nH]c2ccccc2c1=O)NCc1ccc2c(c1)OCO2	44	nt	nt	nt	i
COc1ccc(C(=O)Nc2nnc(SCC(=O)NC3CC3)s2)cc1	22.4	i	i	i	i
Clc1cc(Cl)cc(Nc2ncnc(-n3cccc3)n2)c1	29.9	nt	i	i	i
CCC(=O)Nc1ccc(Cl)c(NC(=S)NC(=O)COc2ccccc2)c1	35	44	i	i	?
COc1cc(C(=O)Nc2ccncc2)cc(OC)c1OC	i	i	i	i	nt
CC(=O)c1sc(NC(=O)c2ccc(Cl)cc2)nc1C	34.4	i	i	i	i
CC1CC(C)CN(S(=O)(=O)c2ccc3c(c2)oc(=O)n3CC(=O)N(C)Cc2ccccc2)C1 (configuration not stated)	46.5	i	i	i	i
O=C(O)C(c1ccccc1)N1C(=O)/C(=C\c2ccc(O)c(O)c2)SC1=S (configuration not stated)	i	nt	i	i	nt
COc1cccc(C2=NCCc3cc4c(cc32)OCO4)c1OC	i	nt	nt	nt	nt
CC(=O)Nc1ccc(SCC(=O)c2c(N)n(Cc3ccccc3)c(=O)n(C)c2=O)cc1	17.0	i	i	i	i
CCN(CC)CCN(C(=O)c1ccc(S(=O)(=O)N2CCCCC2)cc1)c1nc2cc3c(cc2s1)OCO3	32	nt	nt	nt	i
COc1ccc(CN2CN(S(=O)(=O)c3cccs3)c3nc4ccccc4nc32)cc1	57.9	i	i	i	i
CCCNC(=O)N1C[C@H](C)[C@H](OC)CN(C)C(=O)c2ccc(NC(=O)C3CCC3)cc2OC[C@H]1C	nt	i	i	i	nt
Cc1cccc(NC(=O)COC(=O)c2n[nH]c3ccccc23)c1C	25	i	i	i	i
COc1ccc2c3c([nH]c2c1)[C@H](CO)N(C(=O)c1ccncc1)CC31CCN(C(=O)C2CCC2)CC1	nt	i	i	i	nt
CC(=O)c1ccc(NC(=O)c2ccc(COc3ccccc3[N+](=O)[O-])o2)cc1	27	i	nt	i	i
COc1ccc2sc(N(CCCN(C)C)C(=O)c3ccc(S(=O)(=O)N4CCc5ccccc5C4)cc3)nc2c1	33	i	i	i	i
C[C@H](CO)N1C[C@H](C)[C@@H](CN(C)S(=O)(=O)c2ccc(F)cc2)Oc2c(NC(=O)c3cnccn3)cccc2C1=O	nt	i	i	i	nt
CCC(CC)NCC(O)COc1ccc(Br)cc1 (configuration not stated)	i	i	i	i	nt
Cc1cc(C)c(C)c(C(=O)COC(=O)CNC(=O)CN2C(=O)c3ccccc3C2=O)c1C	43	i	i	i	?
O=C(CSc1nc(-c2cccs2)nc2ccccc12)NC1CCS(=O)(=O)C1 (configuration not stated)	34	i	i	i	i
C[C@@H](NC(=O)C[C@H]1C[C@@H]2c3cc(NC(=O)c4ccc5c(c4)OCO5)ccc3O[C@@H]2[C@H](CO)O1)c1ccccc1	nt	nt	i	nt	nt
C[C@@H]1CCCCO[C@H](CN(C)C(=O)Nc2ccc(C(F)(F)F)cc2)[C@@H](C)CN([C@H](C)CO)C(=O)c2cc(NC(=O)Nc3ccc(F)cc3)ccc2O1	nt	i	i	i	nt
COCCN(C(=O)COC(=O)/C=C/c1cccs1)c1c(N)n(Cc2ccccc2)c(=O)[nH]c1=O	i	i	i	i	nt
